Measured values: PubChem BioAssay AID624105 (Broad Institute, 2012)
Activity calls are given as the source filed them.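 Rule for the calls: active = growth reading drops at least 35% at both 405 and 600 nm in duplicate, reached below 10 µM; inactive = the rest, including effects in the opposite direction.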

Legend:
[1] = tested on: P. aeruginosa PAK mexAB-oprM +EDDHA growth, OD600, 28 h; assay: mexAB-OprM mutant growth inhibition with EDDHA – PAK mexAB-OprM pump mutant, OD600, dry powder, dose response (AID 624105)
How it was run: (§1)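 system = P. aeruginosa PAK ΔmexAB-oprM | buffer or medium = succinate M9, pH 7.0, with 2 µM EDDHA iron chelator | schedule = bacteria exposed to compounds 28 h at 30 °C | compound = dose series, final compound 15 nM up to 100 µM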

[2] = as above; conditions: P. aeruginosa PAK mexAB-oprM +EDDHA growth, OD600, 28 h; at 100 µM (top of the series)
How it was run: as §1

## COCCC(C#N)c1ccc(F)cc1 (centres undefined)
[1]
  AC35: 95.8 µM

## N#CC(c1ccc(C(F)(F)F)c(Cl)n1)c1ccccc1OC(F)(F)F (centres undefined)
[2]
  growth change, negative = inhibition: -14.9% (inactive)

## CCCCC(C#N)c1ccccn1 (centres undefined)
[2]
  growth change, negative = inhibition: -13.4% (inactive)

## CN(C)CCCC(C#N)c1ccc(Cl)cc1 (centres undefined)
[2]
  growth change, negative = inhibition: -3.26% (inactive)

## N#CC(c1ccc(Cl)cc1)N1CCCC1 (centres undefined)
[1]
  AC35: > 100 µM (inactive)

## N#CC(c1ccc(F)cc1)c1cccc(Cl)n1 (centres undefined)
[1]
  AC35: 11.5 µM

## N#Cc1cccc(C(C#N)c2ccc(F)cc2)n1 (centres undefined)
[1]
  AC35: 54.9 µM

## N#CC(c1ccc(F)cc1)c1cccc(C(F)(F)F)n1 (centres undefined)
[1]
  AC35: 6.72 µM

## COCCOCCC(C#N)c1ccc(F)cc1 (centres undefined)
[1]
  AC35: 51.9 µM

## N#CC(c1ccc(Cl)cc1)c1ccccn1 (centres undefined)
[1]
  AC35: 31 µM

## CCCCC(C#N)c1ccc(F)cn1 (centres undefined)
[1]
  AC35: 51.7 µM

## COCCOCCC(C#N)c1ccc(Cl)cc1 (centres undefined)
[2]
  growth change, negative = inhibition: -6.59% (inactive)

## N#CC(c1ccc(Cl)cc1)c1ncccc1Cl (centres undefined)
[1]
  AC35: 6.05 µM

## N#CC(c1ccc(Cl)cc1)c1cccc(Cl)n1 (centres undefined)
[1]
  AC35: 8.36 µM

## N#CC(c1cccc(Cl)n1)c1ccc(Cl)cc1F (centres undefined)
[1]
  AC35: 7.15 µM

## N#CC(c1cccc(C(F)(F)F)n1)c1ccc(Cl)cc1F (centres undefined)
[1]
  AC35: 8.69 µM

## Clc1ccc(C(c2cccc(Cl)n2)c2nn[nH]n2)cc1 (centres undefined)
[2]
  growth change, negative = inhibition: 11.1% (inactive)

## N#CC(c1ccc(Cl)cc1)c1cccc(C(F)(F)F)n1 (centres undefined)
[1]
  AC35: 12 µM

## CN(C)CCCC(C#N)c1ccc(F)cc1 (centres undefined)
[1]
  AC35: 49.5 µM
